Measured values published in ChEMBL document CHEMBL4689842, “EUbOPEN Chemogenomics Library wave 1” (2021).
Where “and” joins values, the source holds several entries; their conditions need not be identical. Equal entries are not always repeated.

Tested on: Fibroblast
Test: Multiplex assay against human fibroblast
Assay type: toxicity, cell-based
Details: 1 µM, compound concentration 1 uM
Method in brief: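 Compound was added to live cells that had been stained at seeding with Hoechst33342, BioTracker Green Microtubule Cytoskeleton Dye, MitoTracker Red and Annexin V Alexa Fluor 680, and imaging followed on a CQ1 microscope at 37°C and 5% CO2. CellPathfinder machine-learning gating divided cells into Hoechst high-intensity objects or normal cells, normal cells into healthy, pyknosed or fragmented nuclei, and pyknosed cells into mitotic or apoptotic. Tubulin, mitochondrial-mass and membrane-permeability phenotypes are per cents of healthy-nucleus cells.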

Structure (SMILES): Cc1cc(C)c(-n2ccn3nc(-c4cccnc4)cc23)cc1NC(=O)c1cc(C#N)cc(S(F)(F)(F)(F)F)c1 [BAY-826]
- Population Apoptotic (%) (12 h, replicate 1): 67% and 71%
- Population Fragmented Nuclei (%) (12 h, replicate 1): 37% and 21%
- Population Healthy Nuclei (%) (12 h, replicate 1): 48% and 63%
- Population Hoechst High Intensity Objects (%) (12 h, replicate 1): 11% and 19%
- Population Mitochondria Different-Phenotype (%) (12 h, replicate 1): 3% and 8%
- Population Mitotic Cells (%) (12 h, replicate 1): 32% and 28%
- Population Normal (%) (12 h, replicate 1): 88% and 80%
- Population Pyknosed Nuclei (%) (12 h, replicate 1): 14% and 15%
- Total Cell Count (12 h, replicate 1): 241 and 313
- Population Apoptotic (%) (12 h, replicate 2): 50% and 91%
- Population Fragmented Nuclei (%) (12 h, replicate 2): 55% and 58%
- Population Healthy Nuclei (%) (12 h, replicate 2): 37% and 19%
- Population Hoechst High Intensity Objects (%) (12 h, replicate 2): 23% and 34%
- Population Membrane Permeable-Phenotype (%) (12 h, replicate 2): 20% and 36%
- Population Normal (%) (12 h, replicate 2): 76% and 65%
- Population Pyknosed Nuclei (%) (12 h, replicate 2): 7% and 21%
- Population Tubulin-Different-Phenotype (%) (12 h, replicate 2): 30% and 54%
- Total Cell Count (12 h, replicate 2): 71 and 85
- Population Apoptotic (%) (24 h, replicate 1): 52% and 37%
- Population Fragmented Nuclei (%) (24 h, replicate 1): 23% and 21%
- Population Healthy Nuclei (%) (24 h, replicate 1): 54% and 63%
- Population Hoechst High Intensity Objects (%) (24 h, replicate 1): 12% and 18%
- Population Mitochondria Different-Phenotype (%) (24 h, replicate 1): 8% and 4%
- Population Mitotic Cells (%) (24 h, replicate 1): 47% and 62%
- Population Normal (%) (24 h, replicate 1): 87% and 81%
- Population Pyknosed Nuclei (%) (24 h, replicate 1): 21% and 14%
- Total Cell Count (24 h, replicate 1): 231 and 326
- Population Fragmented Nuclei (%) (24 h, replicate 2): 54% and 59%
- Population Healthy Nuclei (%) (24 h, replicate 2): 35% and 19%
- Population Hoechst High Intensity Objects (%) (24 h, replicate 2): 36% and 28%
- Population Normal (%) (24 h, replicate 2): 64% and 71%
- Population Pyknosed Nuclei (%) (24 h, replicate 2): 10% and 20%
- Population Tubulin-Different-Phenotype (%) (24 h, replicate 2): 29% and 58%
- Total Cell Count (24 h, replicate 2): 75 and 87
